Screens (PubChem)
A selection: hits, their analogues and other compounds. The true share with any hit is near 1.1%.
hiPSC survival: enhancers of single-cell hiPSC survival, primary screen, ATPlite luminescence; AID 602274, 2012; 360,000 tested, 0.044% active; survival enhancement, % at 20 µM; 100% = ROCK inhibitor wells, 0% = DMSO; in the data active means survival enhancement above about 18%;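 further: cells exposed to compounds for 16 hours before the ATP read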
FAS TE block: FAS thioesterase domain inhibitors, primary screen, biochemical, fluorescence intensity, uHTS; Fatty acid synthase (Homo sapiens), P49327; recombinant FAS-TE, OMFH fluorogenic substrate, fluorescence endpoint; inhibition, % at 15 µM; 360,000 tested, 0.67% active; AID 602261, 2012;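 active means compounds whose normalised, plate-corrected inhibition of enzyme fluorescence in the single-dose primary screen is 50% or more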;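 further: 0% = DMSO with enzyme and 100% = substrate without enzyme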
SENP1 FRET inh: human SENP1 catalytic domain inhibitors, primary screen, biochemical, FRET, uHTS | Sentrin-specific protease 1 (Homo sapiens), Q9P0U3 | recombinant SENP1 catalytic domain, CyPet-SUMO1-YPet FRET cleavage | inhibition, % at 10 µM | 360,000 tested, 0.21% active | AID 624204, 2012;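 active means inhibition at least 30% at 10 µM, raw YFP signal under a set limit, fluorescence ratio 0.5 to 1.5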;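 further: 0% = enzyme with DMSO and 100% = no enzyme wells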
Target sequence (Q9P0U3 419-644 limits assumed): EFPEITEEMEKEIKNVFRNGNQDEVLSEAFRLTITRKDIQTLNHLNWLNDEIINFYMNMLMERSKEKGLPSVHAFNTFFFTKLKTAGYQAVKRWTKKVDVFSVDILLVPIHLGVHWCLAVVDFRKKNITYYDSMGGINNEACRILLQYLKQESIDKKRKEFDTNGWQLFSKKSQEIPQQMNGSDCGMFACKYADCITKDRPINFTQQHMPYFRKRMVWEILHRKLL
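Test system: human SENP1 catalytic domain; medium: Tris pH 8 buffer plus EDTA, NaCl, BME, BSA, NP40, catalase; incubation: 50 min reaction at room temperature; technique: FRET, CFP and YFP emission; controls: no-enzyme low control and enzyme-plus-DMSO high control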
ABCB6 inh 2: ABCB6 transporter inhibitors, primary screen, K562-ABCB6 cells, flow cytometry, MLPCN library. K562-ABCB6 porphyrin accumulation, 1 h; stronger effect = lower value. 360,000 tested, 0.19% active. fluorescence ratio to DMSO, % at 10 µM;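 active means fluorescence ratio to DMSO below 75%, the collection mean minus 3 SD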;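 further: signal is porphyrin accumulated inside mitochondria; 100% equals median channel fluorescence of DMSO control wells; lower ratio means ABCB6 inhibition with less porphyrin fluorescence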
FAS-TE inh conf: FAS thioesterase domain inhibitors, confirmation, biochemical, fluorescence intensity, single concentration; shares compounds with FAS TE block; recombinant FAS-TE, OMFH fluorogenic substrate; inhibition, % at 15 µM; 2,300 tested, 45% active; AID 624325, 2012;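 active means compounds inhibiting the enzyme by at least 50% at 15 µM in any one of the replicates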;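 further: 0% = enzyme with DMSO only and 100% = wells lacking enzyme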
* marks the source's active call; other numbers are inactive results; · = no result given.

SMILES	hiPSC survival	FAS TE block	SENP1 FRET inh	ABCB6 inh 2	FAS-TE inh conf
CCSc1ncc(Cl)c(C(=O)Nc2ccccc2Cl)n1	0	10	2	108	·
CN(C)S(=O)(=O)c1ccc(N2CCCC2)c(C(=O)Nc2ccc(F)cc2F)c1	0	4	0	100	·
CC1C(=O)CC(c2ccc([N+](=O)[O-])cc2)NC1c1ccc([N+](=O)[O-])cc1 (stereo not drawn)	0	52*	2	100	-1
Cc1ccc(S(=O)(=O)N(C)C[C@@H]2OCCCC[C@H](C)Oc3ccc(NC(=O)Nc4ccc(F)cc4)cc3C(=O)N([C@H](C)CO)C[C@H]2C)cc1	-2	62*	-1	102	0
O=C(CCC(=O)Nc1ccc(F)cc1)N/N=C/c1cc([N+](=O)[O-])ccc1O	0	56*	3	105	65*
COC(=O)[C@]1(Cc2ccccc2)N[C@H](c2ccc(-c3cccc(Cl)c3)c(OC)c2)[C@@H]2C(=O)N(C)C(=O)[C@@H]21	-3	93*	2	99	44
Cc1ccc(-c2nc3ncccn3c2Nc2ccc3c(c2)OCCO3)cc1	0	6	18	93	·
CCN(CC)C(=O)C1=C(C)N(CCCOC)C(=O)C(CC(=O)NC2CCCCC2)C1 (stereo not drawn)	5	-9	2	99	·
CCOC1=C2[C@@H](CN(S(=O)(=O)c3ccc(C)cc3)[C@H]2c2ccccc2F)[C@H]2C(=O)N(C3CCCCC3)C(=O)[C@H]2C1	0	72*	4	94	23
CCOc1ccc(S(=O)(=O)c2c(C(=O)c3ccccc3)cnc3cc4c(cc23)OCCO4)cc1	3	80*	-2	99	40
CCSc1cnn(-c2ccccc2)c(=O)c1SCC	-1	-7	2	100	·
COc1ccc(NC(=O)/C(=C\c2ccc(OS(=O)(=O)c3ccc(C)cc3)cc2)NC(=O)c2ccccc2)cc1	-4	54*	2	114	15
COc1ccc([C@@H]2[C@@H]3C(=O)N(C(C)(C)C)C(=O)[C@@H]3[C@]3(CC(C)C)C(=O)N(c4ccccc4)C(=O)N23)cc1	-2	12	0	103	·
COc1ccc(-c2nnc(SC)nc2-c2ccc(OC)c([N+](=O)[O-])c2)cc1[N+](=O)[O-]	0	69*	-2	109	-1
Cc1ccc(S(=O)(=O)c2cc3c(=O)n4cccc(C)c4nc3n(C3CCCCC3)c2=N)cc1	0	7	-76	90	·
O=C(Nc1ccc2ccccc2c1)c1cnccn1	1	-6	-2	97	·
C=CCn1c(SCC(=C)C)nc2c1c(=O)[nH]c(=O)n2C	1	-5	2	100	·
O=C(NCC(c1ccco1)N1CCc2ccccc2C1)c1ccc([N+](=O)[O-])cc1 (stereo not drawn)	0	60*	2	99	11
CCOC1=C2[C@@H](CN(S(=O)(=O)c3ccccc3C)[C@H]2c2ccc(Cl)cc2)[C@H]2C(=O)N(C3CCCCC3)C(=O)[C@H]2C1	·	·	-15	·	·
C=Cc1ccc(CC2(C)C(=O)Nc3ccc(-c4cccnc4)cc32)cc1 (stereo not drawn)	-2	7	0	100	·
CC[C@@]1(c2cccc(C)c2)C(=O)N(C(=O)OC)N1C(=O)OC	-2	79*	1	92	70*
COc1cc([N+](=O)[O-])cc(/C=N/NC(=O)c2cccnc2)c1O	0	62*	-8	102	74*
CC(C)(c1ccccc1)c1ccc(OCC(O)CNC2CCN(Cc3ccccc3)CC2)cc1 (stereo not drawn)	-2	-16	0	105	·
NC(=O)[C@H]1CC2(CC(c3cccc(NC(=O)COc4ccc(Cl)cc4)c3)=NO2)CN1C(=O)C(c1ccccc1)c1ccccc1 (stereo partly drawn)	0	73*	1	99	21
Cc1csc(N(C(=O)CCNC(=O)c2ccc([N+](=O)[O-])cc2)c2ccccc2)n1	-4	72*	2	102	78*
SMILES	hiPSC survival	FAS TE block	SENP1 FRET inh	ABCB6 inh 2	FAS-TE inh conf
Cc1ccc(S(=O)(=O)Nc2ccc(-c3csc(-c4ccccc4)n3)cc2)cc1	1	72*	1	97	27
O=C(NCc1ccc2c(c1)OCO2)c1ccc2c(c1)N(Cc1c(F)cccc1Cl)C(=O)CS2	-2	54*	4	107	33*
O=C(COc1ccc(Cl)cc1)Nc1ccc(C(=O)O)cc1NC(=O)COc1ccc(Cl)cc1	0	51*	1	102	66*
O=C1NC(Cc2ccccc2)c2nc3ccc(F)cc3c(=O)n2-c2cc3ccccc3cc21 (stereo not drawn)	2	80*	-1	96	29
CC(C)NC(=O)N(C)C[C@@H]1OCCCC[C@@H](C)Oc2ccc(NC(=O)Nc3ccc(F)cc3)cc2C(=O)N([C@H](C)CO)C[C@@H]1C	2	-3	2	101	·
Cc1cc(C)c2c(=O)n3c(nc2c1)C(Cc1ccccc1)NC(=O)c1cc2ccccc2cc1-3 (stereo not drawn)	0	86*	-7	97	5
O=C(NCc1ccc2c(c1)OCO2)c1cc([N+](=O)[O-])ccc1N1CCCCC1	3	64*	-2	102	54*
COc1ccccc1/C=C/C=N/n1c(-c2cc(C)[nH]n2)n[nH]c1=S	2	-6	-1	97	·
Cn1cnnc1Sc1cc(N2CCN(S(=O)(=O)c3ccc4ccccc4c3)CC2)ccc1[N+](=O)[O-]	-2	64*	-5	95	-4
CN(C1=NS(=O)(=O)N=C(N(C)c2ccccc2)O1)c1ccccc1	-3	-6	1	93	·
COc1ccc(C2NC(c3ccc(OC)cc3)C(c3ccccc3)C(=O)C2c2ccccc2)cc1 (stereo not drawn)	-2	62*	-1	92	32
Cc1ccccc1-n1c(=O)/c(=C\c2ccco2)s/c1=C(/C#N)C(=O)Nc1ccccc1	-3	62*	-31	114	18
O=C(CCCn1cncn1)N1CCCC(Nc2ccc(F)cc2)C1 (stereo not drawn)	1	-7	2	107	·
CC(C)C[C@H](NC(=O)C1CC(=O)N(c2ccc3c(c2)OCCO3)C1)C(=O)N1CCCCC1 (stereo partly drawn)	0	-6	-1	98	·
CC(C)OP(=O)(OC(C)C)C(Nc1ccccc1)c1cccnc1 (stereo not drawn)	0	-6	2	94	·
CC1=NN(c2ccccc2)C(=O)/C1=C\C=C1\N(C)c2ccccc2C1(C)C	-2	2	27	100	·
